Results taken from ChEMBL document CHEMBL4477197, “Antitumor Activity of Spicatoside A by Modulation of Autophagy and Apoptosis in Human Colorectal Cancer Cells” (J Nat Prod, 2016).
Active and inactive are the calls of the source. The rule behind the calls is not given here.

Assays:
[1] = system: A549; test: Antiproliferative activity against human A549 cells after 24 to 72 hrs by SRB assay; format: functional, cell-based
In short: (§1)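 Cells from ATCC were grown at 37 °C in 5% CO2, in RPMI 1640 (A549, HCT116, SNU-638) or DMEM (MDA-MB-231, SK-HEP-1, MRC5) with 10% FBS. They were seeded at 6 × 10^3 cells/well for 24 h, then exposed for 72 h. Cells were TCA-fixed, stained with 0.4% SRB, and read at 515 nm against day-zero plates. IC50 came from nonlinear regression, as means ± SD.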

[2] = system: SK-HEP1; test: Antiproliferative activity against human SKHEP1 cells after 24 to 72 hrs by SRB assay; format: functional, cell-based; in short: as §1
[3] = system: MRC5; test: Antiproliferative activity against human MRC5 cells after 24 to 72 hrs by SRB assay; format: cell-based; in short: as §1
[4] = system: HCT-116; test: Induction of autophagy in human HCT116 cells assessed as accumulation of beclin 1 after 24 hrs by Western blot analysis; format: functional, cell-based
In short: (§2)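 HCT116 cells were cultured 24 h with the indicated concentrations. Lysates were made in SDS buffer with NaF and orthovanadate and quantified by BCA; 10–30 μg protein was separated by 6–15% SDS-PAGE and transferred to PVDF. After 5% BSA blocking, blots were probed for LC3-II, beclin 1, p62, LAMP1 and cathepsin D, with ECL detection.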

[5] = system: HCT-116; test: Induction of autophagy in human HCT116 cells assessed as downregulation of p62 expression at 10 to 30 uM after 24 hrs by Western blot analysis; format: functional, cell-based; in short: as §2
[6] = system: HCT-116; test: Induction of autophagy in human HCT116 cells assessed as accumulation of LC3-2 at 20 uM after 24 hrs in presence of bafilomycin A1 by Western blot analysis; format: functional, cell-based
In short: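 HCT116 cells were exposed 24 h to 20 μM compound, 2.5 nM bafilomycin A1, or both together. LC3-II was measured by Western blot with β-actin as internal standard. Blots are representative of three separate determinations.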

[7] = Inhibition of PI3K/Akt/mTOR in human HCT116 cells assessed as upregulation of PTEN at 10 to 30 uM after 24 hrs by Western blot analysis; format: cell-based
In short: (§3)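 HCT116 cells (RPMI 1640, 10% FBS, 37 °C, 5% CO2) exposed to the compound for 24 h, then lysed in 2× SDS sample buffer with NaF and orthovanadate and boiled. BCA-normalised protein (10−30 μg) run on 6−15% SDS-PAGE and blotted to PVDF. Blocked in 5% BSA/PBS-Tween, probed for PI3K, PTEN, Akt and mTOR, and detected by ECL. Blots are representative of three determinations.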

[8] = Inhibition of PI3K/Akt/mTOR in human HCT116 cells assessed as suppression of Akt phosphorylation at Ser473 at 10 to 30 uM after 24 hrs by Western blot analysis; format: cell-based; in short: as §3
[9] = molecular target: Cellular tumor antigen p53 (Homo sapiens) (UniProt P04637); test: Induction of p53 expression in human HCT116 cells after 24 hrs by Western blot analysis; format: cell-based
[10] = molecular target: Cellular tumor antigen p53 (Homo sapiens) (UniProt P04637); test: Induction of p53 expression in human HCT116 cells assessed as increase in p21 levels after 24 hrs by Western blot analysis; format: cell-based
[11] = system: HCT-116; test: Growth inhibition of human HCT116 cells after 48 hrs by SRB assay; format: functional, cell-based
In short: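 SRB assay. Cells were seeded at 6 × 10^3/well, grown 24 h, then fixed as day-zero controls or treated 24 or 48 h. They were fixed with 10% TCA and stained with 0.4% SRB in 1% acetic acid; dye was dissolved in 10 mM Tris pH 10.0 and read at 515 nm. Proliferation was normalized to day zero and control, and IC50 came from nonlinear regression. n = 3.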

[12] = system: HCT-116; test: Induction of apoptosis in human HCT116 cells assessed as cell rounding after 48 hrs; format: functional, cell-based
[13] = system: HCT-116; test: Induction of apoptosis in human HCT116 cells assessed as activation of caspase 9 at 10 to 30 uM after 48 hrs by Western blot analysis; format: functional, cell-based
In short: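 HCT116 cells were treated with the indicated concentrations for 48 h. Lysates were prepared in SDS sample buffer and 10–30 μg protein was separated by SDS-PAGE, blotted to PVDF and blocked in 5% BSA. Cleaved caspase-8, -9, -3 and PARP were detected by ECL.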

[14] = system: HCT-116; test: Induction of apoptosis in human HCT116 cells assessed as increase in cytochrome c levels in cytosol after 48 hrs by Western blot analysis; format: functional, cell-based
[15] = system: HCT-116; test: Growth inhibition of human HCT116 cells at 5 to 40 uM in presence of autophagy inhibitor 3-MA after 48 hrs by SRB assay; format: functional, cell-based
In short: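 SRB proliferation assay on HCT116 cells given graded concentrations for 48 h with or without 2 mM 3-MA. Cells were TCA-fixed, stained with 0.4% SRB, solubilized in 10 mM Tris pH 10.0 and read at 515 nm. Growth was normalized to day-zero and vehicle wells. Means ± SD, n = 3.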

[16] = system: HCT-116; test: Induction of beclin 1 cleavage in human HCT116 cells at 30 uM after 48 hrs in presence of caspase-8 inhibitor z-IETD-FMK by Western blot analysis; format: functional, cell-based
In short: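 HCT116 cells were cultured 48 h with 30 μM compound, with or without 20 μM z-IETD-FMK. Lysates were made in SDS loading buffer and 10–30 μg protein was resolved by 6–15% SDS-PAGE and transferred to PVDF. Blots were probed for cleaved caspase-8, beclin 1, cleaved beclin 1 and LC3-II, and detected by ECL.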

[17] = system: HCT-116; test: Antitumor activity against human HCT116 cells xenografted in BALB/c-nu mouse assessed as inhibition of tumor volume at 5 mg/kg, ip administered three times per week for 28 days measured every 3 to 4 days of dosing relative to control; format: functional; conditions: HCT-116, ip
In short: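 HCT116 cells (2 × 106 in 200 μL medium) injected subcutaneously into the right flank of nude mice; at ~200 mm3, mice randomized into groups of five. Compound at 2.5 or 5 mg/kg, dissolved in normal saline with 0.5% Tween 80, given ip three times weekly for 28 days; vehicle controls got equal volume. Tumor volume measured by caliper every 3–4 days.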

[18] = Toxicity in BALB/c-nu mouse xenografted with human HCT116 cells assessed as overt toxicity at 2.5 to 5 mg/kg, ip administered three times per week for 28 days measured during compound dosing relative to control; format: organism-based; conditions: in vivo, 672 h
In short: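 Nude mice carried subcutaneous flank HCT116 implants (2 × 10^6 cells in 200 μL medium). At about 200 mm3 they were randomised into groups of five. Compound at 2.5 or 5 mg/kg in saline with 0.5% Tween 80 was given ip three times weekly for 4 weeks; controls received vehicle. Body weight was monitored throughout for toxicity.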

[19] = system: Mus musculus; test: Inhibition of Ki-67 expression in human HCT116 cells xenografted in BALB/c-nu mouse at 2.5 to 5 mg/kg, ip administered three times per week for 28 days measured post dosing by hematoxylin staining based inverted phase-contrast microscopy; format: functional, organism-based
In short: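 Day-28 xenograft tumors were fixed in 4% paraformaldehyde, paraffin-embedded and serially sectioned. Sections were deparaffinized, rehydrated, antigen-retrieved and immunostained for Ki-67 with HRP detection, then counterstained with hematoxylin. Slides were viewed by inverted phase-contrast microscopy at 200×.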

Sequence of Cellular tumor antigen p53 (Homo sapiens) (P04637 whole entry, looked up): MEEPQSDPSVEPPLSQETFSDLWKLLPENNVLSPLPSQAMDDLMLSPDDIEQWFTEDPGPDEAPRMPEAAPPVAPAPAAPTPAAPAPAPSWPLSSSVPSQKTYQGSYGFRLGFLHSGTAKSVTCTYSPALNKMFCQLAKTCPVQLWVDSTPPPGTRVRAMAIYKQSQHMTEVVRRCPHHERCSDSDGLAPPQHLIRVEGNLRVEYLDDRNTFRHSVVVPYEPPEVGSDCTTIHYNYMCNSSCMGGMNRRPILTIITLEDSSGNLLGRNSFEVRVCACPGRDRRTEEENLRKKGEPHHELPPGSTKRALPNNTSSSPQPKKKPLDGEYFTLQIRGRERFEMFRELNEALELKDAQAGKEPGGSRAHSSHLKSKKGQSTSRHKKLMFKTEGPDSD

Structure (SMILES): C[C@H]1CC[C@@]2(OC1)O[C@H]1C[C@H]3[C@@H]4CC=C5C[C@@H](O)C[C@@H](O[C@@H]6O[C@H](C)[C@H](O)[C@H](O[C@@H]7OC[C@@H](O)[C@H](O)[C@H]7O)[C@H]6O[C@@H]6O[C@H](CO)[C@@H](O)[C@H](O)[C@H]6O)[C@]5(C)[C@H]4CC[C@]3(C)[C@H]1[C@@H]2C
- IC50 [1]: 26 µM
- IC50 [2]: 15.5 µM
- IC50 [3]: 82 µM
- Activity [4]: Dose-dependent effect
- Activity [5]: Active
- Activity [6]: Active
- inhibition [7]: Active
- inhibition [8]: Active
- Activity [9]: Dose-dependent effect
- Activity [10]: Dose-dependent effect
- growth inhibition (GI) [11]: Dose-dependent effect
- IC50 ([11]; HCT-116, 48 h): 20.9 µM
- Activity [12]: Active
- Activity [13]: Active
- Activity [14]: Dose-dependent effect
- growth inhibition (GI) [15]: Active
- Activity [16]: inactive
- inhibition in vivo at 5 mg/kg [17]: 57.5%
- Activity [18]: Non-Toxic
- inhibition [19]: Active
